A selection: hits, their analogues and other compounds. The true share with any hit is near 2.6%.
SENP7 inh – blocks the human protease SENP7 | Q9BQF6 | recombinant SENP7, Z-RLRGG-aminoluciferin luminescence, 40 min | inhibition, % at 5 µM | 330,000 tested, 1.5% active | AID 434973;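 active means inhibition above about 50% at the single test dose, limit read from the data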
SENP8 block-1 – SENP8 protease inhibition. purified SENP8, Z-RLRGG-aminoluciferin cleavage, luminescence. Q96LD8. inhibition, % at 10 µM. AID 2540. 330,000 tested, 1.2% active; in the data active means inhibition above about 50%
Target sequence (Q96LD8 whole entry, looked up): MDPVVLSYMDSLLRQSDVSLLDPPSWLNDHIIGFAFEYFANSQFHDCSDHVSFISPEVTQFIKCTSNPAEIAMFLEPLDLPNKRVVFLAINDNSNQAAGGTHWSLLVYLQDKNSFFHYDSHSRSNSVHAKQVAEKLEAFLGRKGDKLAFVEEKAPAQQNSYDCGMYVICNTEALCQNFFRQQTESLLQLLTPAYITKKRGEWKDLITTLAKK
SENP6 inh – SENP6 protease inhibition; Q9GZR1; Recombinant SENP6 catalytic domain, aminoluciferin luminescence; inhibition, % at 10 µM; 330,000 tested, 1.8% active;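 active means inhibition above about 50% at the single tested dose, limit read from the data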
Target sequence (Q9GZR1 628-1112 limits assumed): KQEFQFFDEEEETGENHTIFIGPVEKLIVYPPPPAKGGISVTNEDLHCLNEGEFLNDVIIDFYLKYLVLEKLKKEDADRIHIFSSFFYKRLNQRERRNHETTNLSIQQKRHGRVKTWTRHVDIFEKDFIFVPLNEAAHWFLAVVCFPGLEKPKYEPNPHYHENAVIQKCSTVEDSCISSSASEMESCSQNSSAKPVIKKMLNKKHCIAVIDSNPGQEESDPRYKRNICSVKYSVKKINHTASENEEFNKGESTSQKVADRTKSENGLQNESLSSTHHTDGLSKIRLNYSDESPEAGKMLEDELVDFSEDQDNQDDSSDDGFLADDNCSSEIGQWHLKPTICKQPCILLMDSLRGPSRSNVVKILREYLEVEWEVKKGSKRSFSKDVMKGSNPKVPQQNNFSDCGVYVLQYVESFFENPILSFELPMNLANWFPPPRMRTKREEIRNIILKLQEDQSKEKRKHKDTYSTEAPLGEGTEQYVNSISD
SENP8 block-2 – blocks human SENP8 cleavage of Nedd8 substrate; recombinant SENP8, Nedd8 substrate fluorescence; 360,000 tested, 0.64% active; inhibition, % at 20 µM; Q96LD8; in the data active means inhibition mostly above about 40%, no sharp cut-off; inactive means mostly below about 27%
Platelet DG rel – modulates dense granule release in human platelets | human platelet-rich plasma, SFLLRN dense granule ATP release, luminescence | 300,000 tested, 0.22% active | inhibition, %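 (compounds screened at 7.5 µM in platelet-rich plasma)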 | AID 1663;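 active means mean replicate score, as percent of positive control, at or above 50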
SENP1 FRET inh – blocks the human SENP1 SUMO protease catalytic domain; Q9P0U3; recombinant SENP1 catalytic domain, CyPet-SUMO1-YPet FRET cleavage; inhibition, % at 10 µM; 360,000 tested, 0.21% active; AID 624204;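 active means inhibition at least 30% at 10 µM, raw YFP signal under a set limit, fluorescence ratio 0.5 to 1.5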
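material = recombinant human SENP1 catalytic domain, His6-tagged | quantity = 20 pM enzyme | reagent = 25 nM SUMO1 FRET substrate | compound dosing = 10 µM single point, 0.5% DMSO | timing = 50 min enzyme reaction, room temperature, light-protected | detection = FRET, CFP and YFP emission | control set = no-enzyme low, enzyme-DMSO high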
SENP8 conf – confirmation of human SENP8 protease inhibitors | AID 488912 | Recombinant SENP8, Z-RLRGG-aminoluciferin luminescence, 60 min | shares compounds with SENP7 inh | inhibition, % at 12.5 µM | 6,200 tested, 40% active;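 active means mean inhibition across replicates above about 50%, limit read from the data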
SENP6 conf – confirmation of human SENP6 protease inhibitors. inhibition, % at 12.5 µM. shares compounds with SENP7 inh. recombinant SENP6, Z-RLRGG-aminoluciferin luminescence. AID 488915. 6,200 tested, 58% active
SENP7 confirm – confirmation of human SENP7 protease inhibitors; shares compounds with SENP7 inh; recombinant SENP7, Z-RLRGG-aminoluciferin luminescence, 40 min; inhibition, % at 12.5 µM; 6,200 tested, 69% active
Casp3 SENP sel – inhibits human caspase-3 in SENP selectivity test | shares compounds with SENP7 inh | purified caspase-3, Z-DEVD-aminoluciferin luminescence, 60 min | inhibition, % at 12.5 µM | 6,200 tested, 60% active;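 active means mean inhibition above about 50%, limit read from the data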
Luc interf – counter-screen for SENP inhibitors: luminescence interference; shares compounds with SENP7 inh; Pre-incubated SENP8/Z-RLRGG-aminoluciferin, luciferase luminescence interference; inhibition, % at 12.5 µM; 6,200 tested, 39% active; AID 488919;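 active means mean inhibition above about 50% when retested at one dose, limit read from the data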
Each line names hits and unclear results; the compound was inactive in the other large screens (follow-up assays come after a bar, where shown).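 How the source made its calls, unless noted: active means mean inhibition above about 50% in the one-dose retest (limit read from the data); inactive means the rest.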

O=C(Cn1ncc(Cl)c(Cl)c1=O)c1ccc2c(c1)OCCO2	SENP6 inh 55.5 (no result: Platelet DG rel) | SENP8 conf inactive | SENP6 conf inactive | SENP7 confirm inactive | Casp3 SENP sel inactive | Luc interf inactive
Cc1ccccc1-c1noc(-c2ccccc2C(=O)O)n1	none
Cn1c(NCCN2CCCC2)nc2cc(-c3ccccc3)sc2c1=O	none (no result: SENP7 inh, SENP8 block-1, SENP6 inh, Platelet DG rel)
COc1ccccc1NC(=O)C(=O)c1cn(CC(=O)N2CCOCC2)c2ccccc12	SENP7 inh 56, SENP6 inh 52 | SENP8 conf inactive | SENP6 conf inactive | SENP7 confirm inactive | Casp3 SENP sel inactive | Luc interf inactive
CCOc1c(Cl)cc(C(=O)Nc2cccc(C(=O)O)c2)cc1Cl	SENP7 inh 87.7, SENP8 block-1 92.4, SENP6 inh 95.0 | SENP8 conf 95.4 | SENP6 conf 96.0 | SENP7 confirm 100.7 | Casp3 SENP sel 53.5 | Luc interf 96.1
Oc1ccc(Br)cc1-c1cc(-c2ccc(Cl)cc2)n[nH]1	none
NS(=O)(=O)c1ccc(N/N=C2/CCCCC2C2CCCCC2)c([N+](=O)[O-])c1 (stereo unspecified)	none
Cc1ccc(-n2cc(C(=O)c3ccccc3O)cn2)cc1	SENP7 inh 97, SENP8 block-1 92, SENP6 inh 91 | SENP8 conf inactive | SENP6 conf 97 | SENP7 confirm 101 | Casp3 SENP sel 92 | Luc interf inactive
CC(=O)c1ccc(-c2nc3ccccc3n2C)o1	none
COc1ccccc1/C=C/C(=O)Nc1cccnc1Cl	none
COc1ccccc1NS(=O)(=O)c1ccc(C(=O)NCC(c2ccco2)N2CCCCC2)cc1 (stereo unspecified)	none (no result: SENP7 inh, SENP8 block-1, SENP6 inh, Platelet DG rel)
Cc1ccc(-c2nc3cc(N)ccc3o2)cc1Br	SENP7 inh 90.7, SENP8 block-1 86.8, SENP6 inh 92.8 | SENP8 conf inactive | SENP6 conf 90.8 | SENP7 confirm 101.2 | Casp3 SENP sel 73.6 | Luc interf inactive
COCCn1c(N)c(C(=O)NCc2cccs2)c2nc3ccccc3nc21	SENP7 inh 64, SENP8 block-1 87, SENP6 inh 84 | SENP8 conf inactive | SENP6 conf inactive | SENP7 confirm inactive | Casp3 SENP sel inactive | Luc interf inactive
O=C(c1ccc(S(=O)(=O)N2CCCC2)cc1)N(c1ccccc1)C1C=CS(=O)(=O)C1 (stereo unspecified)	SENP6 inh 63 | SENP8 conf inactive | SENP6 conf inactive | SENP7 confirm inactive | Casp3 SENP sel inactive | Luc interf inactive
O=C1c2ccccc2[C@@H]2CC(O)C(O)CCN12 (stereo partly specified)	none (no result: SENP8 block-1, SENP6 inh, Platelet DG rel)
CSc1ncccc1C(=O)OCc1ccccc1F	SENP8 block-1 50.2, SENP6 inh 71.7 | SENP8 conf 53.2 | SENP6 conf 55.0 | SENP7 confirm 79.4 | Casp3 SENP sel 51.4 | Luc interf 55.7
CCOC(=O)c1cn2nc(N3CCCC3)ccc2n1	none
COc1cccc(Nc2nc(-c3ccc(O)cc3)cs2)c1	none
O=C(NC1CCCC1)C(c1ccncc1)N(C(=O)Cn1nnc(-c2ccccc2F)n1)c1cccc(F)c1 (stereo unspecified)	none
O=C(COC(=O)COc1ccccc1)Nc1ncc([N+](=O)[O-])s1	SENP7 inh 76.1, SENP8 block-1 88.0, SENP6 inh 90.6 (no result: Platelet DG rel) | SENP8 conf 90.4 | SENP6 conf 89.3 | SENP7 confirm 98.9 | Casp3 SENP sel 91.7 | Luc interf 90.1
CC1=NN(c2ccccc2)C(=O)/C1=C\c1ccc(Oc2ccc([N+](=O)[O-])cc2[N+](=O)[O-])cc1	SENP7 inh 68, SENP8 block-2 41 | SENP8 conf inactive | SENP6 conf inactive | SENP7 confirm inactive | Casp3 SENP sel inactive | Luc interf inactive
CC(=O)Oc1ccccc1/C=C/c1nc2ccccc2c(=O)o1	SENP7 inh 66.1, SENP8 block-1 65.5, SENP6 inh 75.6 | SENP8 conf 77.4 | SENP6 conf 74.1 | SENP7 confirm 89.7 | Casp3 SENP sel 93.8 | Luc interf 56.6
COc1ccc(NC(=O)Cc2c(F)c(F)c(F)c(F)c2F)cc1OC	none
CSc1cccc(CNC(=O)C2CCC(=O)N(CCc3ccccc3)C2)c1 (stereo unspecified)	none (no result: SENP7 inh, SENP8 block-1, SENP6 inh, Platelet DG rel)
Cc1cc(NC(=O)CSc2nc(C)c(C)n2CC(C)C)no1	none (no result: Platelet DG rel)
CC1(C(=O)NS(=O)(=O)c2ccccc2)CCN1C(=O)COc1ccc(Cl)cc1 (stereo unspecified)	none (no result: SENP7 inh, SENP8 block-1, SENP6 inh, Platelet DG rel)
Cc1ccccc1-c1nc(-c2ccccn2)no1	SENP7 inh 100, SENP8 block-1 96, SENP6 inh 97 | SENP8 conf 98 | SENP6 conf 99 | SENP7 confirm 102 | Casp3 SENP sel 98 | Luc interf 98
O=C(CC(Nc1ccc(F)cc1)C(=O)O)c1ccccc1 (stereo unspecified)	SENP7 inh 74.4, SENP8 block-1 82.7, SENP6 inh 96.0 | SENP8 conf 69.2 | SENP6 conf 82.5 | SENP7 confirm 90.8 | Casp3 SENP sel 83.4 | Luc interf inactive
Cc1ccc(-c2nc(-c3ccncc3)no2)cc1	none (no result: SENP7 inh, SENP8 block-1, SENP6 inh)
Cc1ccc2nc(C)cc(C(=O)N3CCCC(CO)(Cc4ccccc4C)C3)c2c1 (stereo unspecified)	none
COCCNC(=O)c1c(N)n(CCCn2ccnc2)c2nc3ccccc3nc12	SENP7 inh 67, SENP6 inh 89 | SENP8 conf inactive | SENP6 conf inactive | SENP7 confirm inactive | Casp3 SENP sel inactive | Luc interf inactive
COc1ccc2nc(NC(=O)Nc3cccc4ccccc34)sc2c1	none
O=C(Nc1ccc(-c2nc3ccccc3o2)cc1)C1CCCO1 (stereo unspecified)	SENP7 inh 91, SENP8 block-1 80, SENP6 inh 94, Platelet DG rel 56 | SENP8 conf 91 | SENP6 conf 92 | SENP7 confirm 100 | Casp3 SENP sel 93 | Luc interf inactive
Cc1ccsc1/C=N/Nc1cccc(C(=O)O)c1	SENP7 inh 99.7, SENP8 block-1 97.2, SENP6 inh 97.9 | SENP8 conf 98.0 | SENP6 conf 98.9 | SENP7 confirm 102.2 | Casp3 SENP sel 97.4 | Luc interf 97.8
Cc1cc2nc(-c3ccc(SCC(=O)Nc4ccc(S(=O)(=O)NC5CC5)cc4)nc3)[nH]c2cc1C	SENP7 inh 63 | SENP8 conf inactive | SENP6 conf inactive | SENP7 confirm 78 | Casp3 SENP sel inactive | Luc interf inactive
Cc1cc(C)nc(SCc2ccc(Br)cc2)n1	SENP7 inh 60 | SENP8 conf inactive | SENP6 conf inactive | SENP7 confirm inactive | Casp3 SENP sel inactive | Luc interf inactive
CC(C)c1ccc(OCc2nc(-c3ccccn3)no2)c(Br)c1	SENP7 inh 68.5, SENP8 block-1 67.0, SENP6 inh 85.3 | SENP8 conf 74.0 | SENP6 conf 82.2 | SENP7 confirm 93.4 | Casp3 SENP sel 63.1 | Luc interf 70.4

Screens deposited in PubChem BioAssay by several laboratories.
